Test results as given in ChEMBL document CHEMBL1132611, “Novel, potent, and selective phosphodiesterase-4 inhibitors as antiasthmatic agents: synthesis and biological activities of a series of 1-pyridylnaphthalene derivatives” (J Med Chem, 1999).
“And” between values parts separate entries of the source, which are not always exact repeats. Equal entries are not always repeated.

Tests used:
[1] = test system: Canis familiaris; experiment: Emetic effect in dog at 0.3 mg/kg dose, iv; type: functional, Canis lupus familiaris
[2] = test system: Canis familiaris; experiment: Emetic effect in dog at 1 mg/kg dose, iv; type: functional, Canis lupus familiaris
[3] = test system: Cavia porcellus; experiment: Change in guinea pig heart rate at 0.3 mg/kg intravenous dose; type: functional
[4] = species: Cavia porcellus; experiment: Inhibition of antigen-induced bronchoconstriction in guinea pigs (95% confidence); type: functional
Outline: (§1)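 Male Hartley guinea pigs were passively sensitised with iv rabbit anti-ovalbumin antiserum and challenged with ovalbumin 30 µg/kg iv 20–28 h later. Animals were under α-chloralose anaesthesia, ventilated, and paralysed with gallamine. Overflow volume was measured by Konzett–Rössler and expressed as a percentage of the maximum. Compound was given iv 2 min before challenge. ED50 came from the dose–inhibition curve with 95% confidence limits.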

[5] = species: Cavia porcellus; experiment: Inhibition of histamine-induced bronchoconstriction in guinea pigs (95% confidence); type: functional
Outline: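 Guinea pigs received intraduodenal compound, and bronchoconstriction was induced with histamine dihydrochloride 2 µg/kg iv. Pulmonary inflation pressure was recorded in ventilated, gallamine-paralysed animals. ED50 was taken from the dose–inhibition curve using at least three doses, with 95% confidence limits.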

[6] = test system: Cavia porcellus; experiment: Change in guinea pig heart rate at 0.03 mg/kg intravenous dose; type: functional
[7] = test system: Cavia porcellus; experiment: Change in guinea pig heart rate at 0.1 mg/kg intravenous dose; type: functional
[8] = test system: Cavia porcellus; experiment: Inhibition of antigen-induced bronchoconstriction in guinea pigs at 0.03 mg/kg intravenous dose; type: functional; outline: as §1
[9] = test system: Cavia porcellus; experiment: Inhibition of antigen-induced bronchoconstriction in guinea pigs 0.1 mg/kg intravenous dose; type: functional; outline: as §1
[10] = test system: Cavia porcellus; experiment: Inhibition of antigen-induced bronchoconstriction in guinea pigs 0.3 mg/kg intravenous dose; type: functional; outline: as §1
[11] = molecular target: Phosphodiesterase 1 (Homo sapiens, UniProt P54750+Q01064+Q14123); experiment: Inhibition of Phosphodiesterase 1 of guinea pig cardiac ventricle; type: protein assay, Cavia porcellus; conditions: target entry is the homologue from another species
Outline: (§2)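 PDE1, 2 and 3 came from guinea pig cardiac ventricle and PDE4 and 5 from lung, separated by Resource-Q anion exchange on a sodium acetate gradient at pH 6.5. Assays used 1.0 µM [3H]cAMP or [3H]cGMP in 50 mM Tris-HCl pH 8.0, 5 mM MgCl2 and 4 mM 2-mercaptoethanol, for 30 min at 30 °C. Substrate hydrolysis was kept at or below 20%. Triplicates were run at 3–4 inhibitor levels, and IC50 was read graphically.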

[12] = molecular target: T1, Phosphodiesterase 3 (Homo sapiens, UniProt Q14432+Q13370); experiment: In vitro inhibition of Phosphodiesterase 3 activity from guinea pig cardiac ventricle; type: protein assay, Cavia porcellus; conditions: target entry is the homologue from another species; outline: as §2
[13] = molecular target: cGMP-dependent 3',5'-cyclic phosphodiesterase (Homo sapiens, UniProt O00408); experiment: Inhibition of guinea pig cardiac ventricle Phosphodiesterase 2; design: species or system Cavia porcellus; conditions: target entry is the homologue from another species; outline: as §2
cGMP-dependent 3',5'-cyclic phosphodiesterase, sequence (O00408 whole entry): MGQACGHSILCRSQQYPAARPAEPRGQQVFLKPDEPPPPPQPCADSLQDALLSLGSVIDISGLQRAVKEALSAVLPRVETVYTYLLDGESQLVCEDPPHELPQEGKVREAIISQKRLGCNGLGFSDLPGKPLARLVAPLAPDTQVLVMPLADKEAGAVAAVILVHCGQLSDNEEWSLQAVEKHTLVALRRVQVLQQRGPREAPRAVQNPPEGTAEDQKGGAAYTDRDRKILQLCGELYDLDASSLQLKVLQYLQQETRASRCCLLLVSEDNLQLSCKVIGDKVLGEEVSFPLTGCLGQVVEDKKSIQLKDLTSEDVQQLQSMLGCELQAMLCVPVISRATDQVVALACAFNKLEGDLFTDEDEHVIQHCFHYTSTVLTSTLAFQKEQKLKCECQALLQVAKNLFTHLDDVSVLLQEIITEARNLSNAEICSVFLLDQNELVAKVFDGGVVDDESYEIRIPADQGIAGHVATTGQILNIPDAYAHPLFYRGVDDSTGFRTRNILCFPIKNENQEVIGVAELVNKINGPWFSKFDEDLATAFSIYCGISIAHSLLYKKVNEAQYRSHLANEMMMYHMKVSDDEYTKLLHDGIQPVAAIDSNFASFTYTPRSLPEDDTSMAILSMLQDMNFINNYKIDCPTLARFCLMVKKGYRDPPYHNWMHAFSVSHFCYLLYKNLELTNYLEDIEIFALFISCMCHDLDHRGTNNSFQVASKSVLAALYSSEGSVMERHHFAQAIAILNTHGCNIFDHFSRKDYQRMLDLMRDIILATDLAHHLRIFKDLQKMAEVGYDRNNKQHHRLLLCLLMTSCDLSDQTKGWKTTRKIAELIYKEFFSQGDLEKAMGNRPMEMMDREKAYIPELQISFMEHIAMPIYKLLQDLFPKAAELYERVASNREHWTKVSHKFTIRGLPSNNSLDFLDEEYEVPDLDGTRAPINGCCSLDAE

[14] = molecular target: T2, Phosphodiesterase 4 (Homo sapiens, UniProt P27815+Q08499+Q07343+Q08493); experiment: (§3) Displacement of [3H]- rolipram binding to guinea pig brain; type: tissue-based, Cavia porcellus; conditions: target entry is the homologue from another species
Outline: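 Guinea pig brain membranes were made by homogenising in 20 mM Tris-HCl pH 7.4 with 2 mM MgCl2 and 0.1 mM DTT, spun at 45000g, washed and stored at -80 °C. Competition used 3 nM [3H]-(±)-rolipram at 30 °C for 60 min in 25 mM Tris-HCl pH 7.4, 5 mM MgCl2 and 0.05 mM 5'-AMP. Bound ligand was separated by filtration and counted by scintillation.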

[15] = molecular target: T2, Phosphodiesterase 4; experiment: Inhibition of guinea pig lung Phosphodiesterase 4; type: protein assay, Cavia porcellus; conditions: target entry is the homologue from another species; outline: as §2
[16] = molecular target: T2, Phosphodiesterase 4; experiment: Emetic effect in ferrets at peroral 10 mg/kg; type: functional, organism-based; design: dose 10 mg/kg; conditions: Mustela putorius furo; target entry is the homologue from another species
[17] = molecular target: T2, Phosphodiesterase 4; experiment: Emetic effect in ferrets at peroral 30 mg/kg dose; type: functional, organism-based; design: dose 30 mg/kg; conditions: Mustela putorius furo; target entry is the homologue from another species
[18] = test system: Cavia porcellus; experiment: Change in guinea pig heart rate at 1 mg/kg intravenous dose; type: functional
[19] = species: Cavia porcellus; experiment: Inhibition of antigen-induced bronchoconstriction in guinea pigs; type: functional; outline: as §1
[20] = test system: Cavia porcellus; experiment: Inhibition of antigen-induced bronchoconstriction in guinea pigs at 1 mg/kg intravenous dose; type: functional; outline: as §1
[21] = molecular target: T2, Phosphodiesterase 4; experiment: In vitro inhibition of Phosphodiesterase 4 from guinea pig lung; type: protein assay, Cavia porcellus; conditions: target entry is the homologue from another species
[22] = test system: Cavia porcellus; experiment: Change in guinea pig heart rate at 0.01 mg/kg intravenous dose; type: functional
[23] = test system: Cavia porcellus; experiment: Inhibition of antigen-induced bronchoconstriction in guinea pigs at 0.01 mg/kg intravenous dose; type: functional; outline: as §1
[24] = molecular target: T2, Phosphodiesterase 4; experiment: Emetic effect in ferrets at peroral 100 mg/kg; type: functional, organism-based; design: dose 100 mg/kg; conditions: Mustela putorius furo; target entry is the homologue from another species
[25] = molecular target: T1, Phosphodiesterase 3; experiment: Inhibition of guinea pig cardiac ventricle Phosphodiesterase 3; type: protein assay, Cavia porcellus; conditions: target entry is the homologue from another species; outline: as §2
[26] = test system: Cavia porcellus; experiment: Inhibition of antigen-induced bronchoconstriction in guinea pigs 3 mg/kg intravenous dose; type: functional; outline: as §1
[27] = molecular target: T2, Phosphodiesterase 4; experiment: as §3; type: tissue-based, Cavia porcellus; conditions: target entry is the homologue from another species; remark: listed apart in the source
[28] = molecular target: T2, Phosphodiesterase 4; experiment: Emetic effect in ferrets at peroral 100 mg/kg dose; type: functional, organism-based; design: dose 100 mg/kg; conditions: Mustela putorius furo; target entry is the homologue from another species
[29] = test system: Cavia porcellus; experiment: Change in guinea pig heart rate at 3 mg/kg intravenous dose; type: functional

| SMILES | IC50 [11] [nM] | IC50 [12] [nM] | IC50 [21] [nM] | ED50 [4] [mg/kg] | Reduction [9] [%] | other results |
| --- | --- | --- | --- | --- | --- | --- |
| CCOc1cc2cc(CO)c(CO)c(-c3ccnc(-n4nc(-c5cccnc5)c5ccccc5c4=O)c3)c2cc1OCC.Cl [T-2585.HCL] | 10000 | 1800 |  | 0.063 | 57 | Emesis [1]: 8 vomiting/tested; Emesis [2]: 4 vomiting/tested; Heart rate [3]: 2 delta beats min-1; ED50 [5]: 0.033 mg/kg; Heart rate [6]: 4 delta beats min-1; Heart rate [7]: 3 delta beats min-1; Reduction [8]: 37%; Reduction [10]: 84%; IC50 [13]: 1300 nM; Ki [14]: 2.6 nM; IC50 [15]: 0.13 nM; Emesis (vomiting/tested) [16]: 4; Emesis (vomiting/tested) [17]: 4 |
| COc1cc2cc(CO)c(CO)c(-c3ccnc(-n4ccccc4=O)c3)c2cc1OC | 50000 | 2000 | 80 |  |  |  |
| COc1cc2ccc(CO)c(-c3ccnc(-n4nc(-c5cccnc5)c5ccccc5c4=O)c3)c2cc1OC.Cl |  | 700 | 31 |  |  |  |
| COc1cc2cc(CO)cc(-c3ccnc(-n4nc(-c5cccnc5)c5ccccc5c4=O)c3)c2cc1OC.Cl |  | 81 | 0.7 |  |  | Reduction [20]: 33% |
| COC(=O)c1cc2cc(OC)c(OC)cc2c(-c2ccnc(-n3nc(-c4cccnc4)c4ccccc4c3=O)c2)c1C(=O)OC.Cl |  | 29000 | 150 |  |  |  |
| COc1cc2cc(COC(C)=O)c(COC(C)=O)c(-c3ccnc(-n4nc(-c5cccnc5)c5ccccc5c4=O)c3)c2cc1OC.Cl |  | 3500 | 190 |  |  |  |
| CCOc1cc2cc(CO)c(CO)c(-c3ccnc(-n4nc(-c5cccnc5)c5ccccc5c4=O)c3)c2cc1OC.Cl | 20000 | 34 | 0.9 | 0.17 | 23 | Heart rate ([7]; 0.1 mg/kg): 7 delta beats min-1 and 18 delta beats min-1; Reduction [10]: 77% |
| COc1cc2cc(CO)c(CO)c(-c3ccnc(-n4c(=O)ccc5ccccc54)c3)c2cc1OC | 2000 | 330 | 2.8 | 0.12 | 68 | ED50 [5]: 0.4 mg/kg; Reduction [8]: -11%; Reduction [20]: 86%; Reduction [26]: 90%; Ki [27]: 6.2 nM; Emesis (vomiting/tested) [28]: 4 |
| COc1cc2c(-c3ccnc(-n4nc(-c5cccnc5)c5ccccc5c4=O)c3)c(CO)c(CO)cc2cc1OC1CCCC1.Cl |  | 690 | 30 |  |  |  |
| COc1cc2cc(CO)c(CO)c(-c3ccc(-n4nc(-c5cccnc5)c5ccccc5c4=O)nc3)c2cc1OC.Cl | > 100000 | 80000 | 40 |  |  |  |
| COc1ccc(C2CNC(=O)C2)cc1OC1CCCC1 (racemic) [ROLIPRAM] | > 100000 | > 300000 |  |  |  | IC50 [13]: > 100000 nM |
| COc1cc2cc(CO)c(CO)c(-c3ccnc(-n4c(=O)c5ccccc5c5ccccc54)c3)c2cc1OC |  | 41 | 0.2 | 1.2 |  | Heart rate [18]: 18 delta beats min-1; Heart rate [29]: 15 delta beats min-1; Reduction [20]: 38%; Reduction [26]: 91% |
| COc1cc2cc(CO)c(CO)c(-c3ccnc(-n4nc(-c5cccnc5)c5ccccc5c4=O)c3)c2cc1OCc1ccccc1.Cl |  | 16000 | 17 |  |  |  |
| CCOc1cc2c(-c3ccnc(-n4nc(-c5cccnc5)c5ccccc5c4=O)c3)c(CO)c(CO)cc2cc1OC.Cl | 3000 | 490 | 0.16 | 0.18 | 39 | Heart rate [3]: 7 delta beats min-1; Heart rate [7]: 3 delta beats min-1; Reduction [10]: 69% |
| COc1cc2cc(CO)c(CO)c(-c3cccc(-n4nc(-c5cccnc5)c5ccccc5c4=O)n3)c2cc1OC.Cl |  | 5600 | 15 |  |  |  |

The next lines start with results.

| IC50 [11] [nM] | IC50 [12] [nM] | IC50 [21] [nM] | SMILES | ED50 [4] [mg/kg] | Reduction [9] [%] | other results |
| --- | --- | --- | --- | --- | --- | --- |
| 2000 | 100 | 0.49 | COc1cc2cc(CO)c(CO)c(-c3ccnc(-n4nc(-c5ccncc5)c5ccccc5c4=O)c3)c2cc1OC.Cl |  | 15 | Heart rate [3]: 10 delta beats min-1; Heart rate [18]: 29 delta beats min-1; ED50 [19]: 0.17 mg/kg; Heart rate [7]: 12 delta beats min-1; Reduction [10]: 82%; Reduction [20]: 92% |
| 4000 | 170 | 0.55 | COc1cc2cc(CO)c(CO)c(-c3ccnc(-n4nc(-c5ccccn5)c5ccccc5c4=O)c3)c2cc1OC.Cl | 0.18 | 40 | Heart rate [3]: 7 delta beats min-1; Heart rate [18]: 22 delta beats min-1; Heart rate [6]: 3 delta beats min-1; Heart rate [7]: 5 delta beats min-1; Reduction [8]: -25%; Reduction [10]: 78%; Reduction [20]: 87% |
| 2000 | 290 | 0.63 | COc1cc2cc(CO)c(CO)c(-c3ccnc(-n4nc(-c5cccnc5)c5ccccc5c4=O)c3)c2cc1OC.Cl | 0.022 | 73 | ED50 [5]: 1.1 mg/kg; Heart rate [22]: 1 delta beats min-1; Heart rate [6]: 3 delta beats min-1; Heart rate [7]: 1 delta beats min-1; Reduction [23]: 34%; Reduction [8]: 61%; Ki [14]: 3.5 nM; Emesis (vomiting/tested) [16]: 6; Emesis (vomiting/tested) [24]: 4; Emesis (vomiting/tested) [17]: 4 |
|  |  | 700 | COc1cc2c(-c3ccnc(-n4nc(-c5cccnc5)c5ccccc5c4=O)c3)c(CO)c(CO)cc2cc1OCc1ccccc1.Cl.Cl |  |  | IC50 [25]: > 100000 nM |
| > 100000 | 50000 | 5000 | Cl.O=c1c2ccccc2c(-c2cccnc2)nn1-c1cc(-c2c(CO)c(CO)cc3ccccc23)ccn1 |  |  |  |
| 9000 | 400 | 40 | COc1cc2cc(CO)c(CO)c(-c3ccnc(-n4ccc(=O)c5ccccc54)c3)c2cc1OC |  |  |  |
| 5000 | 250 | 0.68 | COc1cc2cc(CO)c(CO)c(-c3ccnc(-n4ncc5ccccc5c4=O)c3)c2cc1OC | 0.24 | 25 | Heart rate [18]: 11 delta beats min-1; Heart rate [29]: 55 delta beats min-1; Heart rate [7]: 16 delta beats min-1; Reduction [20]: 87%; Reduction [26]: 91% |
